One may read the EC50 as the concentration that produces a half-maximal response.

Data set [1] has as its system mGluR5. The data set is described as follows: mGluR5 potentiation. The format is cell-based. The note with it: read-out: Potentiator EC50; at an EC20 concentration of glutamate; average of at least three determinations. In short, it runs like this:
(§1)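 Calcium fluorescence recorded continuously on mGluR5. Test compound added alone at t = 4 s, then an EC20 concentration of glutamate added 140 s later. Agonism is read from the response to compound alone; potentiation from the response to EC20 glutamate. Full concentration-response curves, up to 30 μM, give EC50s.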

The conditions of data set [2]: cited from earlier work.
Data set [3] concerns mGluR5. In words: mGluR5 allosteric agonist activity, compound alone without glutamate. The format is cell-based. The method in brief:
as §1

Data set [4] deals with mGluR5. The data set is described as follows: Fold-shift assay of the glutamate concentration-response curve. As to conditions: 1 μM compound; leftward shift. The format is cell-based.

As for `O=C(c1ccc(F)cc1)N1CCCC(c2nc(-c3ccc(F)cc3)no2)C1` (stereo not drawn) [16a], in the data set with mGluR5 [1], the EC50 amounted to 1680 ± 3620 nM.

With `N#Cc1cccc(C(=O)Nc2cc(-c3ccccc3)nn2-c2ccccc2)c1` [CDPPB], the “Solubility in most vehicles” value in data set [2] was “poor solubility”.

Turning to `O=C(c1ccc(F)cc1)N1CCC[C@H](c2nc(-c3ccc(F)cc3)no2)C1` [ADX-47273], the EC50 in the data set on mGluR5 [1] came to 168 ± 28 nM; in the data set with mGluR5 [3] (read-out: Allosteric agonist EC50, absence of an EC20 of glutamate) it was 9500 nM. For the same compound, the “Allosteric agonist % Glu Max” value in the data set with mGluR5 [3] is 65%. Further, the “Fold shift of the glutamate CRC” value in the data set on mGluR5 [4] was 9 fold.

The values are drawn from publication PMC2865690 (ChemMedChem, 2009).
